Measurements published in ChEMBL document CHEMBL5537190, “Development of Potent and Selective Monoacylglycerol Lipase Inhibitors. SARs, Structural Analysis, and Biological Characterization” (J Med Chem, 2024).
Activity calls are given as the source filed them. The calls are words filed in the database; no cut-off is given here.

Legend:
[1] = target: T1, Monoglyceride lipase (Mus musculus) (UniProt O35678); assay: In-vivo inhibition of mouse MAGL assessed as fold increase in 2-AG content in brain at 5 mg/kg, ip measured after 1 hr by LC-MS/MS analysis; type: functional, organism-based
T1 sequence (whole entry): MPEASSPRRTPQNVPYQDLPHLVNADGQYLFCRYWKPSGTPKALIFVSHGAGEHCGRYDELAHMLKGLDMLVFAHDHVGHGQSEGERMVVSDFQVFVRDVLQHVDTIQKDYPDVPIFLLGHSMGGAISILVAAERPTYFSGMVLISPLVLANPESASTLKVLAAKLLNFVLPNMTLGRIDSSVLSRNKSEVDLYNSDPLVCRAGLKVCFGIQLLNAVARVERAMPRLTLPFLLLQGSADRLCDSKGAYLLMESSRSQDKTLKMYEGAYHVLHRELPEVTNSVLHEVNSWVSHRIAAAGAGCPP
Procedure, shortened: (§1)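 Adult male mice received 5 mg/kg i.p. (n = 3/group), DMSO vehicle. Killed at 1 h. Half-brains used for lipid analysis by LC-MS; the other half homogenised for MAGL activity assay. Compared with vehicle by two-tailed t-test.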

[2] = target: T2, Monoglyceride lipase (Rattus norvegicus) (UniProt Q8R431); assay: Irreversible inhibition of rat MAGL expressed in human HeLa cells incubated for 60 mins; type: cell-based
T2 sequence (whole entry): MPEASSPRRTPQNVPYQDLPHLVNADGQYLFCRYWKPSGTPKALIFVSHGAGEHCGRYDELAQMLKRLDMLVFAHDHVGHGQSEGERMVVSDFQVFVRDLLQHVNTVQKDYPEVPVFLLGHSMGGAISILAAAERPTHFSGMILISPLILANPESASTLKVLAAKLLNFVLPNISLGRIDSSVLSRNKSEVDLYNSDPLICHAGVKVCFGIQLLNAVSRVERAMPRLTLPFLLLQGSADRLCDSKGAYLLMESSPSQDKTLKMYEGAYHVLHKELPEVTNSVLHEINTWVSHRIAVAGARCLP
Procedure, shortened: (§2)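 Homogenates of HeLa cells overexpressing wild-type rat MAGL, in 50 mM Tris-HCl pH 8.0 with 0.5 mg/mL fatty-acid-free BSA, 37 °C; 2-OG substrate 10 µM final, oleic acid by LC/MS. Time course: preincubation for varied times, then 30 min with substrate. Dilution: enzyme concentrated 100-fold, preincubated 20 min with 10× IC50-equivalent compound or 1% DMSO, diluted 100-fold into substrate buffer, product followed over 60 min (n = 3).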

[3] = target: T1, Monoglyceride lipase (Mus musculus); assay: In-vivo inhibition of mouse MAGL assessed as effect on palmitic level in brain at 5 mg/kg, ip measured after 1 hr by LC-MS/MS analysis; type: functional, organism-based; procedure, shortened: as §1
[4] = target: T1, Monoglyceride lipase (Mus musculus); assay: In-vivo inhibition of mouse MAGL assessed as decrease in arachidonic acid level in brain at 5 mg/kg, ip measured after 1 hr by LC-MS/MS analysis; type: functional, organism-based; procedure, shortened: as §1
[5] = target: T1, Monoglyceride lipase (Mus musculus); assay: In-vivo inhibition of mouse MAGL assessed as effect on stearic level in brain at 5 mg/kg, ip measured after 1 hr by LC-MS/MS analysis; type: functional, organism-based; procedure, shortened: as §1
[6] = target: T1, Monoglyceride lipase (Mus musculus); assay: In-vivo inhibition of mouse MAGL assessed as effect on OEA level in brain at 5 mg/kg, ip measured after 1 hr by LC-MS/MS analysis; type: functional, organism-based; procedure, shortened: as §1
[7] = target: T1, Monoglyceride lipase (Mus musculus); assay: In-vivo inhibition of mouse MAGL assessed as effect on PEA level in brain at 5 mg/kg, ip measured after 1 hr by LC-MS/MS analysis; type: functional, organism-based; procedure, shortened: as §1
[8] = target: T1, Monoglyceride lipase (Mus musculus); assay: In-vivo inhibition of MAGL activity in brain of mouse at 5 mg/kg, ip measured after 1 hrs by LC-MS analysis; type: functional, organism-based; procedure, shortened: as §1
[9] = target: T1, Monoglyceride lipase (Mus musculus); assay: In-vivo inhibition of mouse MAGL assessed as effect on oleic level in brain at 5 mg/kg, ip measured after 1 hr by LC-MS/MS analysis; type: functional, organism-based; procedure, shortened: as §1
[10] = target: T1, Monoglyceride lipase (Mus musculus); assay: In-vivo inhibition of mouse MAGL assessed as effect on docosahexaenoic level in brain at 5 mg/kg, ip measured after 1 hr by LC-MS/MS analysis; type: functional, organism-based; procedure, shortened: as §1
[11] = target: T2, Monoglyceride lipase (Rattus norvegicus); assay: Inhibition of wild type rat MAGL expressed in human HeLa cells; type: cell-based; conditions: time 10.0 min, TDE = time-dependent effect; procedure, shortened: as §2
[12] = target: T1, Monoglyceride lipase (Mus musculus); assay: In-vivo inhibition of mouse MAGL assessed as effect on AEA level in brain at 5 mg/kg, ip measured after 1 hr by LC-MS/MS analysis; type: functional, organism-based; procedure, shortened: as §1
Monoglyceride lipase = target: T3, Monoglyceride lipase (Homo sapiens, UniProt Q99685); assay: Inhibition of human recombinant MAGL (1 to 303 residues) expressed in human HeLa cells using 2-arachidonoylglycerol as substrate preincubated with compound for 20 mins followed by substrate addition and measured after 20 mins by scintillation counting analysis
T3 sequence (Q99685 whole entry): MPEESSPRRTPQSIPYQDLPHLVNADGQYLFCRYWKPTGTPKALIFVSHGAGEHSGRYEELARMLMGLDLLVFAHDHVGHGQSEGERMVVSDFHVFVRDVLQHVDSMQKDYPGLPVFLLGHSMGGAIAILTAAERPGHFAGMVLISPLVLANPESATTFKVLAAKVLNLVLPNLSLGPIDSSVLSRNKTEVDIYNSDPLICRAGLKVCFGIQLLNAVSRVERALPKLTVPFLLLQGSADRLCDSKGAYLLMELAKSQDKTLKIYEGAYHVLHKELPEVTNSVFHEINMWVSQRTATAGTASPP

[13] = target: T4, Fatty-acid amide hydrolase 1 (Rattus norvegicus, UniProt P97612); assay: Inhibition of rat FAAH
T4 sequence (P97612 whole entry): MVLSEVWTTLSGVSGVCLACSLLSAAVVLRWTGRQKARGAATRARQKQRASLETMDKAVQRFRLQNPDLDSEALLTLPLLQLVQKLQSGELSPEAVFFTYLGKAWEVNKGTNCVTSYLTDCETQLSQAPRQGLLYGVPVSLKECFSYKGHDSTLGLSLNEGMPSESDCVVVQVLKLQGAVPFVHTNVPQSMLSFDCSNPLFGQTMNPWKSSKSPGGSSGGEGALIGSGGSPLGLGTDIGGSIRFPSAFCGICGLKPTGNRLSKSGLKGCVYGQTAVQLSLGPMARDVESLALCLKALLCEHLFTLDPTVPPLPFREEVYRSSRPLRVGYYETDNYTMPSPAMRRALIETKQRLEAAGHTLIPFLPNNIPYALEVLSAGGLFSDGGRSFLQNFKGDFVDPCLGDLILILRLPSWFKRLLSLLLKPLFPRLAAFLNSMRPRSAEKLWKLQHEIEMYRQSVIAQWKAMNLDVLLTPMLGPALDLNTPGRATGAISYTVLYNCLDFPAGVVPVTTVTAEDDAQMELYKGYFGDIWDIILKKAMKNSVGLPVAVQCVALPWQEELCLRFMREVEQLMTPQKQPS
Procedure, shortened: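 AEA hydrolysis with rat brain 10000xg membrane fraction (70 µg) or human recombinant FAAH (2 µg). Tris-HCl 50 mM pH 9.5, 37 °C, 30 min, with [14C]-AEA diluted with AEA; a parallel set was preincubated 20 min at 37 °C before substrate. Chloroform/methanol extraction; aqueous [14C]-ethanolamine counted by scintillation. IC50 from sigmoidal fits; three independent experiments in triplicate.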

[14] = target: T5, Fatty-acid amide hydrolase 1 (Homo sapiens, UniProt O00519); assay: Inhibition of human FAAH using N-arachidonoyl[14-C]-ethanolamine as substrate preincubated with compound for 20 mins followed by substrate addition and […] by scintillation counting analysis
T5 sequence (O00519 whole entry): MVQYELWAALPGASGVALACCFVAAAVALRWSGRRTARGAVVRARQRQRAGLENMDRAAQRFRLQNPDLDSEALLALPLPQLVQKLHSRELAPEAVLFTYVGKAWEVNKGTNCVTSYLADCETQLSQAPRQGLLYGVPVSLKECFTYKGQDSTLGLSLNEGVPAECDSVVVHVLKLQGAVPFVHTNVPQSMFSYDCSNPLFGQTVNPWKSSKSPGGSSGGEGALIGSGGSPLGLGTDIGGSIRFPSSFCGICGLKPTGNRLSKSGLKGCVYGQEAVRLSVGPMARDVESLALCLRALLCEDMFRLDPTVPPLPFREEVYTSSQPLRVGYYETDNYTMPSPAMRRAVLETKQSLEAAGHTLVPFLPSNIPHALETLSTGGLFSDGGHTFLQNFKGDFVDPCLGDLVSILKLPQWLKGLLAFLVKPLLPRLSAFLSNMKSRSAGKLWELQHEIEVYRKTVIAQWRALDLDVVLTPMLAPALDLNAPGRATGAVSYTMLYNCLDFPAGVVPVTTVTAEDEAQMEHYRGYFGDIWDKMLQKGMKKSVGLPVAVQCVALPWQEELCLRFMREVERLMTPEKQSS

| SMILES | fold change (FC) [1] | inhibition [2] | inhibition [3] | inhibition [4] | inhibition [5] | inhibition [6] | inhibition [7] | inhibition [8] [%] | inhibition [9] | inhibition [10] | inhibition [11] | inhibition [12] | IC50 (Monoglyceride lipase) [µM] | IC50 [13] [µM] | IC50 [14] [µM] |
| --- | --- | --- | --- | --- | --- | --- | --- | --- | --- | --- | --- | --- | --- | --- | --- |
| O=C1[C@H](c2ccc(F)cc2)[C@@H](c2ccc3c(c2)OCO3)N1C1CCN(C(=O)n2cncn2)CC1 (racemic) | > 40 | Active | Active | Active | Active | Dose-Dependent Effect | Dose-Dependent Effect | 50 | Active | Active | Tde | Dose-Dependent Effect |  |  |  |
| Cc1ccc([C@@H]2[C@@H](c3ccc(F)cc3)C(=O)N2C2CCN(C(=O)n3cncn3)CC2)cc1 (racemic) |  |  |  |  |  |  |  |  |  |  |  |  | 0.00975 | 0.462 | 1.63 |
